Laboratory results published in ChEMBL document CHEMBL4261491, “Synthesis and synergistic antifungal effects of monoketone derivatives of curcumin against fluconazole-resistant Candida spp” (Medchemcomm, 2017).
Converted amounts (≈) assume the structure as drawn. The source made the active and inactive calls. The calls are words filed in the database; no cut-off is given here.

Key:
[1] = Cytotoxicity against HUVEC assessed as cell viability at 32 ug/ml after 24 hrs by MTT assay relative to control; type: cell-based; settings: human, HUVEC cells; read-out: Activity
How it was run: (§1)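 HUVECs grown in DMEM with 10% FCS and 100 μg ml–1 streptomycin, 5% CO2, 37 °C. Cells exposed to compounds at 16 and 32 μg ml–1 for 24 h, then incubated with MTT solution (5 mg ml–1) for 3 h. Optical density read at 570 nm. Viability expressed as percentage relative to drug-free control.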

[2] = Cytotoxicity against HUVEC assessed as cell viability at 16 ug/ml after 24 hrs by MTT assay relative to control; type: cell-based; settings: human, HUVEC cells; read-out: Activity; how it was run: as §1
Pichia kudriavzevii [3] = assay: Antifungal activity against fluconazole-resistant Candida krusei clinical isolate 2159 in presence of 8 ug/ml fluconazole by broth microdilution method; type: functional; settings: for MIC80: Pichia kudriavzevii, isolate 2159
How it was run: (§2)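 Broth microdilution per CLSI/NCCLS M27-A2 against FLC-resistant clinical isolates. MIC80 read for each compound alone and with fluconazole at 8.0 μg ml–1. C. albicans ATCC 90028 served as quality control. Curcumin was the positive control.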

Pichia kudriavzevii [4] = assay: Antifungal activity against fluconazole-resistant Candida krusei clinical isolate 2159 by broth microdilution method; type: functional; how it was run: as §2
Candida tropicalis [5] = assay: Antifungal activity against fluconazole-resistant Candida tropicalis clinical isolate 087 by broth microdilution method; type: functional; how it was run: as §2
Candida tropicalis [6] = assay: Antifungal activity against fluconazole-resistant Candida tropicalis clinical isolate 087 in presence of 8 ug/ml fluconazole by broth microdilution method; type: functional; settings: for MIC80: Candida tropicalis, isolate 087; how it was run: as §2
Candida albicans [7] = assay: Antifungal activity against fluconazole-resistant Candida albicans clinical isolate 103 in presence of 8 ug/ml fluconazole by broth microdilution method; type: functional; settings: for MIC80: Candida albicans, isolate 103; how it was run: as §2
Candida albicans [8] = assay: Antifungal activity against fluconazole-resistant Candida albicans clinical isolate 103 by broth microdilution method; type: functional; how it was run: as §2
Candida tropicalis [9] = assay: Fungicidal activity against fluconazole-resistant Candida tropicalis clinical isolate 087 at 128 ug/ml after 48 hrs; type: functional, organism-based
How it was run: (§3)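 C. tropicalis 087 was grown in RPMI 1640 at 30 °C for 48 h with fluconazole (0.25, 0.5, 1 μg ml–1) or compound (64, 128 μg ml–1), alone or combined. OD630 was read every 8 h to build growth curves. Three independent experiments, means ± SD.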

Candida tropicalis [10] = assay: Antifungal activity against fluconazole-resistant Candida tropicalis clinical isolate 087 assessed as apoptosis at 128 ug/ml after 48 hrs; type: functional, organism-based
Candida tropicalis [11] = assay: Synergistic antifungal activity against fluconazole-resistant Candida tropicalis clinical isolate 087 assessed as fungus with permeabilized membrane at 32 ug/ml after 12 hrs in presence of 2 ug/ml fluconazole by propidium iodide staining-based flow cytometry (reference value: 7.22%); type: functional
Candida tropicalis [12] = assay: Antifungal activity against fluconazole-resistant Candida tropicalis clinical isolate 087 assessed as fungal growth inhibition at 64 ug/ml after 48 hrs; type: functional, organism-based; how it was run: as §3
Candida tropicalis [13] = assay: Synergistic fungicidal activity against fluconazole-resistant Candida tropicalis clinical isolate 087 at 64 to 128 ug/ml after 48 hrs in presence of 1 ug/ml fluconazole; type: functional, organism-based; how it was run: as §3
Candida tropicalis [14] = assay: Antifungal activity against fluconazole-resistant Candida tropicalis clinical isolate 087 at 64 ug/ml after 16 hrs by turbidity method; type: functional, organism-based
How it was run: (§4)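 C. tropicalis 087 at 10^4 CFU ml–1 in RPMI 1640 in glass tubes. Compound (0–128 μg ml–1) and fluconazole (0–2 μg ml–1) were added alone or in combination. Tubes were shaken at 200 rpm at 30 °C for 16 h, and turbidity was inspected visually and photographed.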

Candida tropicalis [15] = assay: Antifungal activity against fluconazole-resistant Candida tropicalis clinical isolate 087 assessed as fungus with permeabilized membrane at 32 ug/ml after 12 hrs by propidium iodide staining-based flow cytometry (reference value: 7.22%); type: functional
Candida tropicalis [16] = assay: Synergistic antifungal activity against fluconazole-resistant Candida tropicalis clinical isolate 087 at 4 ug/ml after 16 hrs in presence of fluconazole by turbidity method; type: functional, organism-based; how it was run: as §4
Candida tropicalis [17] = assay: Antifungal activity against fluconazole-resistant Candida tropicalis clinical isolate 087 at 1 ug/ml after 16 hrs by turbidity method; type: functional, organism-based; how it was run: as §4
Candida tropicalis [18] = assay: Antifungal activity against fluconazole-resistant Candida tropicalis clinical isolate 087 assessed as fungal growth inhibition at 0.5 ug/ml after 48 hrs; type: functional, organism-based; how it was run: as §3
Candida tropicalis [19] = assay: Antifungal activity against fluconazole-resistant Candida tropicalis clinical isolate 087 assessed as fungus with permeabilized membrane at 2 ug/ml after 12 hrs by propidium iodide staining-based flow cytometry (reference value: 7.22%); type: functional

Row | SMILES | viability at 24 h, 32 ug/ml [1] [%] | viability at 24 h, 16 ug/ml [2] [%] | fractional inhibitory concentration index (FICI) (Pichia kudriavzevii [3]) | MIC80 (Pichia kudriavzevii [3]) [µg/mL] | MIC80 (Pichia kudriavzevii [4]) [µg/mL] | MIC80 (Candida tropicalis [5]) [µg/mL] | fractional inhibitory concentration index (FICI) (Candida tropicalis [6]) | MIC80 (Candida tropicalis [6]) [µg/mL] | fractional inhibitory concentration index (FICI) (Candida albicans [7]) | MIC80 (Candida albicans [7]) [µg/mL] | MIC80 (Candida albicans [8]) [µg/mL] | other results
1 | O=C1/C(=C/c2ccc(CO)o2)CC/C1=C\c1ccc(CO)o1 | 57 | 68 | >1.06 | > 64 | > 64 | > 64 | 0.125 | 4 | >1.06 | > 64 | > 64 | 
2 | O=C1/C(=C/c2ccc(O)cc2)CC/C1=C\c1ccc(O)cc1 | 60 | 69 | >1.06 | > 64 | > 64 | > 64 | 0.188 | 8 | >1.06 | > 64 | > 64 | 
3 | O=C1/C(=C/c2ccco2)CC/C1=C\c1ccco1 | 69 | 86 | >1.06 | > 64 | > 64 | > 64 | 0.188 | 8 | >1.06 | > 64 | > 64 | 
4 | O=C(/C=C/c1ccc(O)c(O)c1)/C=C/c1ccc(O)c(O)c1 | 75 | 91 | 0.188 | 8 | 64 (≈ 215 µM) | 64 (≈ 215 µM) | 0.125 | 4 | 0.125 | 4 | 64 (≈ 215 µM) | Activity (Candida tropicalis [9]): Active; Activity (Candida tropicalis [10]): Active; Activity (Candida tropicalis [11]): 72.79%; growth inhibition (GI) (Candida tropicalis [12]): Active; Activity (Candida tropicalis [13]): Active; Activity (Candida tropicalis [14]): Active; Activity (Candida tropicalis [15]): 20.92%; Activity (Candida tropicalis [16]): Active
5 | O=C(/C=C/c1cccs1)/C=C/c1cccs1 | 49 | 84 | >1.06 | > 64 | > 64 | > 64 | >1.06 | > 64 | 0.188 | 8 | > 64 | 
6 | O=C(/C=C/c1ccc(F)cc1)/C=C/c1ccc(F)cc1 | 43 | 64 | >1.06 | > 64 | > 64 | > 64 | 0.188 | 8 | >1.06 | > 64 | > 64 | 
7 | OC(Cn1cncn1)(Cn1cncn1)c1ccc(F)cc1F [FLUCONAZOLE] |  |  |  |  | 128 (≈ 418 µM) | 128 (≈ 418 µM) |  |  |  |  | 128 (≈ 418 µM) | Activity (Candida tropicalis [17]): inactive; growth inhibition (GI) (Candida tropicalis [18]): Active; Activity (Candida tropicalis [19]): 37.27%
